# Runt-CBFb FRET – inhibitors of human RUNX1 Runt domain binding to CBFb; 220,000 compounds, 0.46% hits; Cerulean-Runt/Venus-CBFb FRET ratio 530/480, 1 h; AID 1496; inhibition, % at 20 µM;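 active means inhibition over about 50% at 20 µM in the single-dose screen, limit read from the data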;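 further: 0% = DMSO wells and 100% = excess unlabeled CBFb competitor control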
#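 test system = Cerulean-tagged RUNX1 Runt domain (FRET donor) fusion protein | reagent = Venus-CBFb binding partner, 100 nM | incubation = protein complex preformed 1 h, compound exposure 1 h, room temperature, dark | detection = FRET fluorescence | read-out basis = loss of energy transfer signal | controls = 5 µM unlabeled CBFb as full-inhibition high control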
# Tb hexokinase – T. brucei hexokinase 1 inhibition; recombinant TbHK1, G6PDH-coupled NADH A340; inhibition, % at 10 µM; 220,000 compounds, 0.11% hits; AID 1430;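 active means inhibition of 50% or more in the single-dose primary screen; inactive means inhibition below 50%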
# RanGTP-Impb inh – inhibitors of RanGTP-importin-beta interaction, primary screen, biochemical, FRET, CFP-Ran, YFP-importin-beta, homogeneous | cell-free CFP-Ran/YFP-importin-beta FRET ratio | inhibition, % (no concentration beside the values) | 300,000 compounds, 1.1% hits;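 active means more than half of the replicate wells show a fall in the fluorescence ratio signal beyond about 16%, limit read from the data, passing the limit was not always enough; inconclusive means exactly half of the replicate wells pass the set limit; inactive means fewer than half of replicates pass the limit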;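 further: 0% = DMSO wells and 100% = Ran loaded with GDP instead of GTP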
# Runt-SMMHC FRET – blocks binding of human RUNX1 Runt domain to CBFb-SMMHC; Q01196+Q13951; Cerulean-Runt/Venus-CBFb-SMMHC FRET ratio 530/480, 1 h; inhibition, % at 20 µM; 220,000 compounds, 0.74% hits; AID 1434;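 active means mean inhibition across duplicate retests at 20 µM reaching about 50%, limit read from the data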;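 further: 0% = DMSO wells and 100% = wells with excess untagged CBFb-SMMHC; inhibitors lower the FRET ratio by blocking Runt binding to CBFb-SMMHC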
# p97 ATPase inh – blocks human p97 ATPase activity; recombinant p97 ATPase, Kinase-Glo ATP luminescence, 3 h; inhibition, % at 8 µM; 220,000 compounds, 0.42% hits; P55072; in the data active means inhibition above about 15%;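 further: 0% = DMSO vehicle and 100% = wells lacking enzyme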
# Hck Nef HTS – inhibitors of human Hck kinase activated by Nef; P08631; Recombinant Hck-YEEI plus Nef, Z-Lyte FRET kinase assay; inhibition, % at 20 µM; 220,000 compounds, 0.68% hits; AID 463187;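 active means Hck-Nef kinase inhibition above about 50%, limit read from the data; inactive means inhibition below that limit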;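 further: 0% = DMSO with Hck plus Nef and 100% = Hck alone without Nef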
# Target sequence (P08631 whole entry, looked up): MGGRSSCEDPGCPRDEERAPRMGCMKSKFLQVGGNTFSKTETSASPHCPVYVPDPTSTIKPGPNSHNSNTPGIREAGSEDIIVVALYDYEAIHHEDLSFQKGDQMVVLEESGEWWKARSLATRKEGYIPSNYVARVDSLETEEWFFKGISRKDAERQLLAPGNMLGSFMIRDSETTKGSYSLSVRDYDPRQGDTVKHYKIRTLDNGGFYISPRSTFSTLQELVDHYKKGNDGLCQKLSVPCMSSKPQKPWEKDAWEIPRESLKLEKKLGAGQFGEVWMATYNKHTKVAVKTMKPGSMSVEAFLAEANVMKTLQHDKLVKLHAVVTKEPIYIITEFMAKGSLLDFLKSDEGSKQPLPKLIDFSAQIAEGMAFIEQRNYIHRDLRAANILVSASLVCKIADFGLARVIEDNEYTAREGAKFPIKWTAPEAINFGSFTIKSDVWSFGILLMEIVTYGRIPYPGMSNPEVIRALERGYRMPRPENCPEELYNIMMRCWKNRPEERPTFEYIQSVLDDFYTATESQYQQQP
# The depositor's hits bear a star; ? = inconclusive; . = no result shown. Shown are actives, neighbours in structure and some others; about 2.1% of the full set was active somewhere.
SMILES,Runt-CBFb FRET,Tb hexokinase,RanGTP-Impb inh,Runt-SMMHC FRET,p97 ATPase inh,Hck Nef HTS
Oc1cc(O)c2c(c1)O[C@H](c1ccc(O)c(O)c1)[C@H](O)C2,.,.,-3,.,.,.
CCOC(=O)/C(C#N)=C1/C=C(C)c2ccccc2N1,44,-5,4,91*,-2,48
CC1(C)CC(=O)C=C(Nc2ccc(F)cc2F)C1,-2,5,35*,2,-2,5
c1ccc(-c2[nH]ncc2CN2CCN(Cc3ccc4c(c3)OCO4)CC2)cc1,3,-4,-1,-5,6,9
Cc1ccc(-n2c(O)c(/C=C3/C(c4ccccc4)=Nc4ccccc43)c(=O)[nH]c2=O)cc1,-6,1,1,-25,8,2
COc1ccc(CNC(=O)CCCC(=O)Nc2cccc(Br)c2)cc1,.,.,-1,.,.,.
COc1ccc(NC(=O)C2CCC(=O)N2S(=O)(=O)c2ccc(C)cc2)cc1Cl (configuration not stated),.,.,2,.,.,.
O=C(COC(=O)c1ccc(NS(=O)(=O)c2cccs2)cc1)NCc1ccco1,7,1,6,-7,5,57*
CN1CCC(N(CCc2ccccc2)C(=O)CCC(=O)O)CC1,.,.,-2,.,.,.
Cc1cc(NC(=O)COC(=O)CCNS(=O)(=O)c2ccccc2)n(-c2ccccc2)n1,.,.,0,.,.,.
COc1ccc(CC(=O)NNC(=O)c2nn(Cc3ccccc3)c(=O)c3ccccc23)cc1OC,-2,1,1,1,2,-17
CC1(C)Cc2c(sc3nc(C4CCCCC4)n(N)c(=O)c23)CO1,1,-5,5,2,-4,-4
N#Cc1c(N)n(-c2ccc(N)cc2)c2nc3ccccc3nc12,1,-19,-1,0,2,3
COc1ccc([N+](=O)[O-])cc1NC(=O)c1ccc(Br)s1,2,5,0,5,-2,79*
COc1ccc2cc(C#N)c(N3CCOCC3)nc2c1,.,.,2,.,.,.
CCOC(=O)Cc1csc(NS(=O)(=O)c2ccc(SC)cc2)n1,2,2,-2,-2,2,-3
CC(=Nc1cccc(C)c1)c1sc2ccccc2c1O,33,-8,26*,68*,0,-2
COc1cc(/C=C/C(=O)N2C(=O)c3cccc(N)c3C2=O)cc(OC)c1OC,-26,-15,?,33,8,2
CCCc1cc(-n2ccnc2C)n2c(nc3ccccc32)c1C#N,.,.,6,.,.,.
Oc1ccc(C=NC2CCCCC2)cc1,-1,-48,1,-3,6,27
CCOC(=O)C1CCCN(c2nc3c(C)cccn3c(=O)c2/C=C(\C#N)C(=O)NCc2ccco2)C1 (configuration not stated),121*,-19,-1,4,3,8
Cc1ccc(NC(=O)C23CCC(C)(C(=O)[C@H]2Br)C3(C)C)cc1 (some centres not stated),-1,-5,2,1,4,15
CCCn1nc(NC(=O)c2cccs2)c2cc3cc(C)ccc3nc21,49,-16,72*,80*,1,14
COc1ccc2nc(N3CCC(O)CC3)c(C#N)cc2c1,42,-1,51*,75*,3,0
CC1CCN(C(=O)Cn2c(=O)n(Cc3ccco3)c(=O)c3sccc32)CC1,.,.,2,.,.,.
SMILES,Runt-CBFb FRET,Tb hexokinase,RanGTP-Impb inh,Runt-SMMHC FRET,p97 ATPase inh,Hck Nef HTS
O=c1c2ccccc2[nH]c2ccc(O)cc12,.,.,166*,.,.,.
c1coc(CNc2c3c(nc4ccccc24)CCC3)c1,12,-22,79*,44,2,7
COC(=O)C1=C(C(=O)OC)C2C(C)=CC(C)=CN2C(C(=O)OC)=C1C(=O)OC (configuration not stated),2,-3,72*,9,1,3
Cc1[nH]c2ccccc2c1/C=N/NC(=O)c1ccccc1,.,.,1,.,.,.
CCN1CC=C2C(C#N)=C(N)C(C#N)(C#N)C(c3cc(Cl)ccc3Cl)C2C1 (configuration not stated),73*,-27,56*,65*,1,10
N#Cc1c(-c2ccc(F)cc2)c2c([nH]c1=O)-c1ccccc1OC2,60*,-4,101*,80*,7,126*
N#Cc1cc(S(=O)(=O)c2ccccc2)c(N)[nH]c1=O,10,-6,9,35,-8,1
O=c1cc(CN2CCOCC2)c2cc(Cl)c(O)cc2o1,.,.,73*,.,.,.
C#CCOc1ccc(C2C3=C(CCCC3=O)N(CC(=O)O)C3=C2C(=O)CCC3)cc1Br,.,.,117*,.,.,.
O=C(NNC(=S)Nc1ccccc1)C1CCCCC1,1,1,178*,0,-1,-1
O=C(Cc1csc(-c2ccccc2)n1)NCc1cccs1,-2,1,-1,-3,3,13
CCN(C(=O)Cn1cnc2cc([N+](=O)[O-])ccc2c1=O)C1CCS(=O)(=O)C1 (configuration not stated),0,-12,14*,-15,5,21
CCCCCn1c(=NC(C)=O)c(C#N)cc2c(=O)n3ccccc3nc21,16,1,108*,42,-2,34
Nc1nc(Cl)cc(Nc2ccccc2Cl)n1,2,6,-4,-4,3,26
COc1ccc(Cl)cc1NC(=O)C(C)N1CCN(c2ccccn2)CC1 (configuration not stated),.,.,4,.,.,.
Cn1cnnc1Sc1nc2ccccc2nc1NS(=O)(=O)c1ccccc1,9,-15,10,28,1,-6
CCOc1ccc(NC(=O)CN(C)C(=O)c2cccnc2Sc2ccccc2Cl)cc1OCC,.,.,3,.,.,.
Cc1ccc(S(=O)(=O)c2cc3c(=O)n4ccccc4nc3n(CCc3ccccc3)c2=N)cc1,.,.,64*,.,.,.
O=C(CCCn1nnnc1CN1CCOCC1)N1CCC(c2ccc(F)cc2)C1 (configuration not stated),.,.,-4,.,.,.
Cn1c(SCc2cccc(Br)c2)nnc1-c1ccncc1,.,.,8,.,.,.
O=Cc1c(N2CCN(CCO)CC2)nc2ccccn2c1=O,.,.,79*,.,.,.
CCCS(=O)(=O)c1nc(S(=O)(=O)c2ccc(C)cc2)c(NCc2ccccn2)s1,3,-8,5,0,1,26
COc1ccc(-c2cc3ccc(O)cc3oc2=O)cc1OC,.,.,106*,.,.,.
Cc1cc(C)cc(-n2c3nc4ccccc4nc3c3c(=O)n(Cc4ccco4)cnc32)c1,33,-10,19*,.,5,7
